Measured values from ChEMBL document CHEMBL2346506, “Cytotoxicity and modulation of cancer-related signaling by (Z)- and (E)-3,4,3',5'-tetramethoxystilbene isolated from Eugenia rigida” (J Nat Prod, 2013).
Calls of active or inactive are those of the source. No cut-off for these calls is given here.

Legend:
Vero [1] = assay: Cytotoxicity against african green monkey Vero cells assessed as growth inhibition measured after 48 hrs by Neutral Red dye assay; conditions: Chlorocebus sabaeus
[2] = Inhibition of Notch signaling pathway in human HeLa cells assessed as inhibition of PMA induced luciferase treated 30 mins before induction; format: cell-based
In short: (§1)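 Reporter assay in cells transfected with pathway luciferase plasmids. Cells plated at 0.015 × 10⁶ per well in 10% FBS, switched after 24 h to DMEM with 1% FBS, then transfected. 24 h after transfection, compound (final 40, 60, 80 or 100 μM) was added, followed 30 min later by inducer (IL-6, TGF-β, wnt3a or PMA). Luciferase was read 4 or 6 h after induction (6 h for Notch, Wnt, Hedgehog). Value is the IC50 or the lowest concentration giving maximal 50–60% inhibition; two independent experiments.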

SK-OV-3 [3] = assay: Cytotoxicity against human SKOV3 cells assessed as growth inhibition measured after 48 hrs by Neutral Red dye assay; conditions: SK-OV-3, 48 h
[4] = Inhibition of Wnt signaling pathway in human HeLa cells assessed as inhibition of Wnt3a induced luciferase treated 30 mins before induction; format: cell-based
In short: as §1

SK-MEL = assay: Cytotoxicity against human SK-MEL cells assessed as growth inhibition measured after 48 hrs by Neutral Red dye assay
BT-549 = assay: Cytotoxicity against human BT549 cells assessed as growth inhibition measured at 100 uM after 48 hrs by Neutral Red dye assay
[5] = Inhibition of Hedgehog signaling pathway in human HeLa cells assessed as inhibition of PMA induced luciferase treated 30 mins before induction; format: cell-based
In short: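 HeLa cells plated at 0.015 × 10⁶/well in 10% FBS medium, switched after 24 h to DMEM with 1% FBS, then transfected with a Hedgehog luciferase reporter. After 24 h, compounds were added at 40, 60, 80 or 100 μM final, 30 min before PMA. Luciferase was read 6 h later. The value is the IC50 or lowest concentration giving maximal 50–60% inhibition, from two independent experiments.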

HeLa [6] = assay: Cytotoxicity against human HeLa cells assessed as growth inhibition measured at 100 uM after 48 hrs by Neutral Red dye assay
[7] = Inhibition of Hedgehog signaling pathway in human HeLa cells assessed as measured as lowest concentration required 50 to 60 % inhibition of PMA induced luciferase treated 30 mins before induction; format: cell-based
In short: as §1

KB = assay: Cytotoxicity against human KB cells assessed as growth inhibition measured at 100 uM after 48 hrs by Neutral Red dye assay
[8] = Inhibition of NFkappaB signaling pathway in human HeLa cells assessed as measured as lowest concentration required 50 to 60 % inhibition of PMA induced luciferase treated 30 mins before induction; format: cell-based
In short: as §1

[9] = Inhibition of Notch signaling pathway in human HeLa cells assessed as measured as lowest concentration required 50 to 60 % inhibition of PMA induced luciferase treated 30 mins before induction; format: cell-based
In short: as §1

[10] = molecular target: Forkhead box protein O1 (Homo sapiens) (UniProt Q12778); assay: Inhibition of FoxO signaling pathway in human HeLa cells assessed as inhibition of luciferase at 100 uM […]; format: cell-based
HeLa [11] = assay: Inhibition of Stat3 signaling pathway in human HeLa cells assessed as measured as lowest concentration required 50 to 60 % inhibition of IL-6 induced luciferase treated 30 mins before induction; format: functional
In short: as §1

[12] = Inhibition of Ets signaling pathway in human HeLa cells assessed as inhibition of PMA induced luciferase treated 30 mins before induction; format: cell-based
In short: as §1

HeLa [13] = assay: Inhibition of Stat3 signaling pathway in human HeLa cells assessed as inhibition of IL-6 induced luciferase treated 30 mins before induction; format: functional, cell-based
In short: as §1

LLC-PK1 [14] = assay: Cytotoxicity against pig LLC-PK1 cells assessed as growth inhibition measured after 48 hrs by Neutral Red dye assay; conditions: Sus scrofa, LLC-PK1, 48 h
[15] = Inhibition of E2F signaling pathway in human HeLa cells assessed as inhibition of PMA induced luciferase at 100 uM treated 30 mins before induction; format: cell-based
In short: as §1

HL-60 [16] = assay: Cytotoxicity against human HL60 cells assessed as growth inhibition measured after 48 hrs by XTT assay; format: functional, cell-based; conditions: HL-60, 48 h
[17] = Inhibition of NFkappaB signaling pathway in human HeLa cells assessed as inhibition of PMA induced luciferase treated 30 mins before induction; format: cell-based
In short: as §1

[18] = Inhibition of Wnt signaling pathway in human HeLa cells assessed as measured as lowest concentration required 50 to 60 % inhibition of Wnt3a induced luciferase treated 30 mins before induction; format: cell-based
In short: as §1

[19] = Inhibition of Ets signaling pathway in human HeLa cells assessed as measured as lowest concentration required 50 to 60 % inhibition of PMA induced luciferase treated 30 mins before induction; format: cell-based
In short: as §1

[20] = molecular target: Myc proto-oncogene protein (Homo sapiens) (UniProt P01106); assay: Inhibition of Myc signaling pathway in human HeLa cells assessed as measured as lowest concentration required 50 to 60 % inhibition of PMA induced luciferase treated 30 mins before induction; format: cell-based
In short: as §1

HeLa [21] = assay: Inhibition of smad3/4 signaling pathway in human HeLa cells assessed as inhibition of TGF-beta induced luciferase treated 30 mins before induction; format: functional, cell-based
In short: as §1

[22] = Inhibition of AP1 signaling pathway in human HeLa cells assessed as inhibition of PMA induced luciferase at 100 uM treated 30 mins before induction; format: cell-based
In short: as §1

HeLa [23] = assay: Inhibition of smad3/4 signaling pathway in human HeLa cells assessed as measured as lowest concentration required 50 to 60 % inhibition of TGF-beta induced luciferase treated 30 mins before induction; format: functional
In short: as §1

SK-OV-3 [24] = assay: Cytotoxicity against human SKOV3 cells assessed as growth inhibition measured at 100 uM after 48 hrs by […] assay; format: functional, cell-based
[25] = Inhibition of Ets signaling pathway in human HeLa cells assessed as inhibition of PMA induced luciferase at 100 uM treated 30 mins before induction; format: cell-based
In short: as §1

[26] = molecular target: T1, Nitric oxide synthase, inducible (Mus musculus) (UniProt P29477); assay: Inhibition of iNOS in LPS-induced mouse RAW264.7 cells assessed as inhibition of […] up to 33.3 uM measured after 24 hrs; format: cell-based
T1 sequence (whole entry): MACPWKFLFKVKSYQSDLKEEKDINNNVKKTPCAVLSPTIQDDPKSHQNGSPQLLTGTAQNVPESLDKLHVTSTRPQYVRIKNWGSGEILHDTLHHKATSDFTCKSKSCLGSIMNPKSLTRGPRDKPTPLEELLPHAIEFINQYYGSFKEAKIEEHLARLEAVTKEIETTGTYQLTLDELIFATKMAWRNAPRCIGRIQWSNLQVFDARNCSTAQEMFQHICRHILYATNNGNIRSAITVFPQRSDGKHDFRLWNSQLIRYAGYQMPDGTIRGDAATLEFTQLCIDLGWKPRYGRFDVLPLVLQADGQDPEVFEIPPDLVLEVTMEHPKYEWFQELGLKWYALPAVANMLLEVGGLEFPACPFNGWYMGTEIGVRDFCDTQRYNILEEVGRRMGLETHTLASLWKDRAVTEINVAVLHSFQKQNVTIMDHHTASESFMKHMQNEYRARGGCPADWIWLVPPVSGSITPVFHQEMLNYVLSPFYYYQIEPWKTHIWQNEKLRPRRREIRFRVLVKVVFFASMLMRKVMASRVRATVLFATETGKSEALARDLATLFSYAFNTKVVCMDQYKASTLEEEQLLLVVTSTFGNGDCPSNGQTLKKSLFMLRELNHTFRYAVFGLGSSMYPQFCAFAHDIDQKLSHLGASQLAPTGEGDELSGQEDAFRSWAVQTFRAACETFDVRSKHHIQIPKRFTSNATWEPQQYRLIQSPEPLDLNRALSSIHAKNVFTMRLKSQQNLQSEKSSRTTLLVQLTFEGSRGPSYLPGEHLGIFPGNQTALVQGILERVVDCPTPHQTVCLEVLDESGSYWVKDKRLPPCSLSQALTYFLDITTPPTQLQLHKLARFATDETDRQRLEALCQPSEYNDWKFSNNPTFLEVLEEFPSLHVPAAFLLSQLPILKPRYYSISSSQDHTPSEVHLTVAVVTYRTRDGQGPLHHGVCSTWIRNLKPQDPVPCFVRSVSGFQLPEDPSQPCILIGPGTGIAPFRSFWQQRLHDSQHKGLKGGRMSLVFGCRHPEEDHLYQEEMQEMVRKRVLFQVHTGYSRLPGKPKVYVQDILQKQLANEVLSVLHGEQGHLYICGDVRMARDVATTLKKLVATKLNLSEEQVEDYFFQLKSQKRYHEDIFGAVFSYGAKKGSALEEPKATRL
In short: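 RAW 264.7 macrophages seeded at 50 000 per well and grown 24 h. Compound added 30 min before LPS (5 μg/mL), then cells incubated a further 24 h. Nitrite in the supernatant measured with Griess reagent relative to vehicle control. Parthenolide served as positive control; cytotoxicity checked in parallel.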

[27] = Inhibition of AP1 signaling pathway in human HeLa cells assessed as inhibition of PMA induced luciferase treated 30 mins before induction; format: cell-based
In short: as §1

[28] = molecular target: Myc proto-oncogene protein (Homo sapiens) (UniProt P01106); assay: Inhibition of Myc signaling pathway in human HeLa cells assessed as inhibition of PMA induced luciferase at 100 uM treated 30 mins before induction; format: cell-based
In short: as §1

[29] = Inhibition of NFkappaB signaling pathway in human HeLa cells assessed as inhibition of PMA induced luciferase at 100 uM treated 30 mins before induction; format: cell-based
In short: as §1

LLC-PK1 [30] = assay: Cytotoxicity against pig LLC-PK1 cells assessed as growth inhibition measured at 100 uM after 48 hrs by […] assay; format: cell-based, Sus scrofa; conditions: llc-pk1, 48 h
[31] = Inhibition of Hedgehog signaling pathway in human HeLa cells assessed as inhibition of PMA induced luciferase at 100 uM treated 30 mins before induction; format: cell-based
In short: as §1

HL-60 [32] = assay: Inhibition of PMA induced ROS generation in human HL60 cells assessed as inhibition of ROA mediated oxidation of DCFH; format: functional, cell-based
In short: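 HL-60 cells (0.8 × 10⁶/mL) in RPMI-1640 with 10% FBS were pretreated 30 min with compound (0.4–100 μM). PMA (100 ng/mL) was then added for 30 min, followed by DCFH-DA (5 μg/mL) for 15 min. DCF fluorescence read at Ex 485 / Em 530 nm and compared with vehicle control. Trolox served as positive control.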

[33] = Inhibition of Notch signaling pathway in human HeLa cells assessed as inhibition of PMA induced luciferase at 100 uM treated 30 mins before induction; format: cell-based
In short: as §1

Vero [34] = assay: Cytotoxicity against african green monkey Vero cells assessed as growth inhibition measured at 100 uM after 48 hrs by […] assay; format: cell-based; conditions: chlorocebus sabaeus
HeLa [35] = assay: Inhibition of Stat3 signaling pathway in human HeLa cells assessed as inhibition of IL-6 induced luciferase at 100 uM treated 30 mins before induction; format: functional
In short: as §1

HeLa [36] = assay: Cytotoxicity against human HeLa cells assessed as growth inhibition measured after 48 hrs by Neutral Red dye assay
[37] = Inhibition of AP1 signaling pathway in human HeLa cells assessed as measured as lowest concentration required 50 to 60 % inhibition of PMA induced luciferase treated 30 mins before induction; format: cell-based
In short: as §1

Chain of Myc proto-oncogene protein (Homo sapiens) (P01106 whole entry): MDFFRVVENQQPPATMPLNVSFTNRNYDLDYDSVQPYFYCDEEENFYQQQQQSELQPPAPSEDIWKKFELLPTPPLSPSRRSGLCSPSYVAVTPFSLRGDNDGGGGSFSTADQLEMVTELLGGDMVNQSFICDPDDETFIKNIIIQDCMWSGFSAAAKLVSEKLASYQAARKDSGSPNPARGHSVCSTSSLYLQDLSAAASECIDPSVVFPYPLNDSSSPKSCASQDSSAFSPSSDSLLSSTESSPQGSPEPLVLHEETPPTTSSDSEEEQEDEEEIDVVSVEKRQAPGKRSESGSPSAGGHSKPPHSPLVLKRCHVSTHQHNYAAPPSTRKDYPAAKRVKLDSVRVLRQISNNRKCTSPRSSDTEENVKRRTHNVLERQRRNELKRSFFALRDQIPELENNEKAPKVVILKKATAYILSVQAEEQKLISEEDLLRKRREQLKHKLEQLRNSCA
Chain of Forkhead box protein O1 (Homo sapiens) (Q12778 whole entry): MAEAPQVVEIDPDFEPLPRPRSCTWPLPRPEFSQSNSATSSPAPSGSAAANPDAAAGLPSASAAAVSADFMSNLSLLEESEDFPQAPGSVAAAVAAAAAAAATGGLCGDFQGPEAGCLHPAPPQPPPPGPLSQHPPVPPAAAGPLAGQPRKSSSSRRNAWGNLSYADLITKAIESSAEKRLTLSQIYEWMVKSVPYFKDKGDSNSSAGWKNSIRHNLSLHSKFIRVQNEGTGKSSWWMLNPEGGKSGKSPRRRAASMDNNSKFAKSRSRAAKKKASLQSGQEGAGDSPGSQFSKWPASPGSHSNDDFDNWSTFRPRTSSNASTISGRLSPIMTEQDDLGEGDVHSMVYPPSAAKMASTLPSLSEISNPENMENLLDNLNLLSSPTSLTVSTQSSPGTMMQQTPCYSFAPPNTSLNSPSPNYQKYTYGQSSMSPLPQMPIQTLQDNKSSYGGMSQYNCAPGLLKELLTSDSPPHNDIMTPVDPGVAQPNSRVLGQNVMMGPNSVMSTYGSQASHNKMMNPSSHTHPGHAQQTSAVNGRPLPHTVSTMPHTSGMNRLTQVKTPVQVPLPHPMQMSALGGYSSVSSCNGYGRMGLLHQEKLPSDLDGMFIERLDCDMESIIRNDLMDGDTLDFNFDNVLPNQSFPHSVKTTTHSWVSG

Oc1ccc(/C=C/c2cc(O)cc(O)c2)cc1 [RESVERATROL]
IC50 (Vero [1]): 73.6 µM | IC50 [2]: 40 µM | IC50 (SK-OV-3 [3]): 113 µM | IC50 [4]: 60 µM | IC50 (SK-MEL): 47.3 µM | growth inhibition (GI) (BT-549): inactive | IC50 [5]: 40 µM | growth inhibition (GI) (HeLa [6]): inactive | MED [7]: 40 µM | growth inhibition (GI) (KB): inactive | MED [8]: 60 µM | MED [9]: 40 µM | inhibition [10]: < 40% | MED (HeLa [11]): 53 µM | IC50 [12]: 50 µM | IC50 (HeLa [13]): 70 µM | IC50 (LLC-PK1 [14]): 52.5 µM | inhibition [15]: < 40% | IC50 (HL-60 [16]): 31.8 µM | IC50 [17]: 50 µM | MED [18]: 70 µM | MED [19]: 55 µM | MED [20]: 55 µM | IC50 (HeLa [21]): 50 µM | inhibition [22]: < 40% | MED (HeLa [23]): 33 µM

COc1cc(/C=C/c2ccc(OC)c(OC)c2)cc(OC)c1 [(E)-3,4,3',5'-TETRAMETHOXYSTILBENE]
growth inhibition (GI) (SK-OV-3 [24]): inactive | IC50 [4]: 80 µM | IC50 (SK-MEL): 60 µM | inhibition [25]: < 40% | growth inhibition (GI) (BT-549): inactive | inhibition [26]: inactive | growth inhibition (GI) (KB): inactive | IC50 [27]: 80 µM | inhibition [10]: < 40% | inhibition [28]: < 40% | inhibition [29]: < 40% | growth inhibition (GI) (LLC-PK1 [30]): Not Active | inhibition [15]: < 40% | inhibition [31]: < 40% | IC50 (HL-60 [32]): 33.3 µM | inhibition [33]: < 40% | growth inhibition (GI) (Vero [34]): Not Active | IC50 (HL-60 [16]): 33.3 µM | inhibition at 100 µM (HeLa [35]): < 40% | IC50 (HeLa [36]): 8 µM | IC50 [17]: 90 µM | MED [37]: 100 µM | MED [18]: 80 µM | IC50 (HeLa [21]): 100 µM | MED (HeLa [23]): 77 µM
